# Paper PMC4973383 (Acta Pharmacologica Sinica, 2016)
# How the values were obtained:
# [1] = system: HCT8/ADR cells; assay: In vitro cytotoxicity, MTT assay; format: cell-based, human; settings: 48 h, concentration up to 20 μg/mL
# In short: (§1)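 HCT8 and HCT8/ADR cells were grown in RPMI-1640 with 10% FBS, streptomycin and penicillin at 37 °C under 5% CO₂. Cells were seeded at 5×10^3 per well and grown 24 h, then exposed to varying concentrations of test nanoparticles or free Dox for 48 h. MTT (5 mg/mL stock) was added for a further 4 h, then DMSO. Absorbance was read at 490 nm and viability calculated. Run in triplicate.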
# [2] = system: HCT8/ADR cells; assay: Intranuclear distribution by confocal microscopy; format: cell-based, human; settings: 4 h incubation, DAPI counterstain
# In short: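 HCT8/ADR cells were seeded at 2×10^4 per well in RPMI-1640 with 10% FBS and grown 24 h. They were incubated 4 h with test nanoparticles or free Dox, washed twice in ice-cold PBS, and fixed in fresh 4% paraformaldehyde for 15 min at room temperature. Nuclei were counterstained with DAPI and imaged by confocal laser scanning microscopy for Dox fluorescence.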
# [3] = system: BALB/c-nu nude mice; assay: Preliminary treatment safety in tumor-bearing nude mice; format: in vivo
# In short: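 Female BALB/c-nu nude mice aged 3-4 weeks received 1×10^6 HCT8/ADR cells subcutaneously on the back. They were randomised into five groups of six: PBS, test nanoparticles or Dox given peritumorally, and test nanoparticles or Dox given intravenously. Dosing started at about 100 mm³ tumour volume, at 2 mg/kg Dox-equivalent every two days over 22 d. Body weight was monitored. At endpoint, organs were weighed, organ coefficient was taken as organ weight/body weight×100%, and histology was done.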
# [4] = system: HCT8/ADR cells; assay: Effect of verapamil; format: cell-based, human; settings: HCT8/ADR cells pretreated with verapamil 50 μmol/L for 2 h; drug incubation 1 h or 2 h; flow cytometry
# [5] = system: HCT8 cells; assay: In vitro cytotoxicity, MTT assay; format: cell-based, human; settings: 48 h, Dox-equivalent concentration
# In short: as §1
smiles,measurement,setting,value
"COc1cccc2c1C(=O)c1c(O)c3c(c(O)c1C2=O)C[C@@](O)(C(=O)CO)C[C@@H]3O[C@H]1C[C@H](N)[C@H](O)[C@H](C)O1 [Dox, Doxorubicin]",antitumor activity (cytotoxicity),[1],ineffective
same,"Dox-related red fluorescence, intranuclear accumulation",[2],hardly observed
same,body weight change,"[3]; Dox dose 2 mg/kg per two days over 22 d, nude mice bearing HCT8/ADR tumor",remarkable body weight loss
same,histological examination of major organs,"[3]; at experimental endpoint, 22 d",degeneration and edema and focal cytolysis necrosis in the liver and spleen
same,organ coefficient of liver and spleen,"[3]; iv, at experimental endpoint, 22 d",reduced markedly
same,change of uptake efficiency after verapamil,[4],clearly increased uptake efficiency
same,IC50 (cell proliferation),[5],approximately 1 μg/mL
